Active and inactive are the calls of the source. The rule behind the calls is not given here.
How the values were obtained:
OVCAR-3 [1] = test: Induction of ferroptosis in human OVCAR-3 cells at 0.001 to 10 uM in presence of ferrostatin-1 by CellTiterGlo assay; type: functional, cell-based; conditions: dose 0.001-10 µM
OVCAR-3 [2] = test: Cytostatic activity against human OVCAR-3 cells assessed as […] in colony formation at 10 nM incubated for 8 hrs measured after 2 weeks by crystal violet staining based analysis; type: functional, cell-based; conditions: time 344.0 hrs
How it was run: (§1)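 Seeded at 200 cells per dish, attached overnight, exposed 8 h to 10 nM (DMSO vehicle 0.1%), then grown 15 days in untreated growth medium. Colonies fixed with 4% paraformaldehyde, stained with 0.05% crystal violet, counted and normalised to vehicle. Mean ± SEM, three biological replicates, one-way ANOVA with Dunnett's test.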

OVCAR-8 [3] = test: Cytostatic activity against human OVCAR-8 cells assessed as […] in colony formation at 10 nM incubated for 8 hrs measured after 2 weeks by crystal violet staining based analysis; type: functional, cell-based; conditions: time 344.0 hrs; how it was run: as §1
[4] = Cytotoxicity against human FT33 cells assessed as inhibition of cell growth for 72 hrs by CellTiter-Blue cell viability assay; type: toxicity, cell-based
How it was run: (§2)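 5000 cells seeded in triplicate, attached overnight, then exposed for 72 h to serial concentrations in DMSO vehicle (0.05%). Viability was read by fluorometric CellTiter-Blue. IC50 in nM comes from dose–response curves relative to DMSO control. Media: OVCAR3 in RPMI1640, OVCAR5/OVCAR8 in DMEM, hFT33 in DMEM-Ham's F12 50/50, all with 10% FBS. Data are mean ± SEM, three biological replicates.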

OVCAR-8 [5] = test: Cytotoxicity against human OVCAR-8 cells assessed as inhibition of cell growth for 72 hrs by CellTiter-Blue cell viability assay; type: functional, cell-based; conditions: OVCAR-8, 72 h; how it was run: as §2
OVCAR-5 [6] = test: Cytostatic activity against human OVCAR-5 cells assessed as […] in colony formation at 10 nM incubated for 8 hrs measured after 2 weeks by crystal violet staining based analysis; type: functional, cell-based; conditions: time 344.0 hrs; how it was run: as §1
OVCAR-5 [7] = test: Cytotoxicity against human OVCAR-5 cells assessed as inhibition of cell growth for 72 hrs by CellTiter-Blue cell viability assay; type: functional, cell-based; conditions: OVCAR-5, 72 h; how it was run: as §2
OVCAR-3 [8] = test: Cytotoxicity against human OVCAR-3 cells assessed as inhibition of cell growth for 72 hrs by CellTiter-Blue cell viability assay; type: functional, cell-based; conditions: OVCAR-3, 72 h; how it was run: as §2

In the case of `COC(=O)c1ccc([C@H]2c3[nH]c4ccccc4c3C[C@H](C(=O)OC)N2C(=O)CCl)cc1`, the Activity (OVCAR-3 [1]) is reported as “inactive”.

With `CC(C)Oc1ccc(C(=O)Cn2ccnc2)cc1-n1c(CN2CCN(C(=O)COc3ccc(Cl)cc3)CC2)nc2ccccc2c1=O` the Activity (OVCAR-3 [1]) was “inactive”.

For `CC(=O)O[C@H]1C(=O)[C@@]2(C)[C@H]([C@H](OC(=O)c3ccccc3)[C@]3(O)C[C@H](OC(=O)[C@H](O)[C@@H](NC(=O)c4ccccc4)c4ccccc4)C(C)=C1C3(C)C)[C@]1(OC(C)=O)CO[C@@H]1C[C@@H]2O` [PACLITAXEL], the Activity (OVCAR-3 [2]) was “Active”, the Activity (OVCAR-8 [3]) was “Active” and the IC50 at 72 h [4] was 11 nM. For the same compound, the IC50 (OVCAR-8 [5]) was 6.5 nM, the Activity (OVCAR-5 [6]) was “Active” and the IC50 (OVCAR-5 [7]) was 3.6 nM. It also gave an IC50 (OVCAR-3 [8]) of 2.6 nM.
